The values that follow come from PubChem BioAssay.

The structures appear in SMILES notation. Values without a mark were called inactive. Results filed as inconclusive are left out. Calls of active or inactive are those of the source.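 How the source made its calls, unless noted: active means inhibition over a set limit, the all-compound mean plus 3 SD, in both replicate runs; inconclusive means over that limit in just one replicate run; inactive means at or under that limit in both runs.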

Assay [1] is described as follows: S. cerevisiae growth inhibition in permissive medium (OD615), pilot counter-assay for S. cerevisiae lifespan shortening project, permissive growth control (AID 705;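 active means growth inhibition above 25% in both replicates, a cutoff set 3 SD above the mean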). The conditions noted are these: OD615, 24 h, at 10 µM, active compounds read high. In outline:
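System: S. cerevisiae with engineered DeaD lifespan system / Measured by: absorbance (optical density) at 615 nm / Read-out: reduction in yeast growth (OD615) / Times: 4 h cell pre-growth, 24 h exposure at 30 °C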

Assay [2] can be described thus: S. cerevisiae growth inhibition in restrictive medium, OD615, pilot screen, restrictive growth control, yeast lifespan reduction project (AID 706;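 active means growth inhibition above a set limit, 3 SD over mean compound inhibition, in both replicates, cut at about 43% in these data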;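 further: modified DeaD lifespan yeast strain shifted to restrictive glucose medium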). The conditions noted are these: OD615, 48 h, at 10 µM, active compounds read high. An outline of the steps: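 System: Engineered S. cerevisiae DeaD strain | Buffer or medium: Glucose-based CSMM-D restrictive medium | Schedule: 4 h pre-incubation, 48 h exposure at 30 °C | Technique: Optical density at 615 nm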

Assay [3] in a line: doxorubicin toxicity protection in MRP-1 cells – H69AR cells, CellTiter-Glo, duplicate, MRP-1 activator project, pilot screen (AID 807;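 active means viability increase at or above a cutoff of the median across tested compounds plus 3 SD, cut at about 8.5% in these data, passing the limit was not always enough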;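 further: compound pretreatment 18-22 h then 72 h combined with doxorubicin; 0% = doxorubicin alone and 100% = vehicle without doxorubicin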). The conditions noted are these: H69AR viability with doxorubicin, CellTiter-Glo luminescence; at 10 µM; active compounds read high. (In ATP-based viability assays light output follows the ATP content of the culture.)
Assay [4] is described as follows: viability of HCT116 without oncogenic beta-catenin – human colon tumor cells, pilot screen (AID 823;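 active means cell viability at or below a set limit in both duplicate runs, the limit being the all-compound median minus 4 SD, cut at about 23% in these data, passing the limit was not always enough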;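 further: 0% = wells killed by 20 µM Hyamine and 100% = untreated DMSO cell wells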). Particulars: HCT116 beta-catenin knockout viability, CellTiter-Glo, 60 h; at 10 µM; active compounds read low.
The nature of assay [5]: viability of PTEN-null HCT116 cells – cell-based, HCT116 clonal line, CellTiter-Glo, pilot screen (AID 824;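 active means viability at or below 27.92% in each of two runs, the all-compound median minus 4 SD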;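 further: 0% = 20 µM Hyamine control and 100% = vehicle cell control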). Particulars: HCT116 PTEN-deleted viability, 60 h, at 10 µM, active compounds read low.
Assay [6] can be described thus: RAM pathway blockade in budding yeast – dse1pr::URA3 reporter, 5-FOA selection, pilot screen (AID 869).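 Further: 0% = DMSO wells with no growth and 100% = 10 µM 1-NA-PP1 with full growth; RAM network block rescues cells from 5-FOA so hits raise OD615 growth.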 Particulars: S. cerevisiae dse1pr::URA3 5-FOA growth, OD615, 2 d; at 10 µM; active compounds read high; strain carries analog-sensitive mutant Cbk1 kinase.
Assay [7] can be described thus: RAM signaling pathway blockade in yeast – S. cerevisiae, Pdr1DBD-CYC8 efflux-inhibited sensitized strain, primary screen (AID 1298;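 active means RAM network inhibition above 8.4% in each of two replicates, 3 SD over the compound average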;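 further: 0% = DMSO untreated cells without growth and 100% = 10 µM 1-NA-PP1 full growth; higher means more yeast growth rescued from 5-FOA killing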). Particulars: S. cerevisiae cbk1-as DSE1-URA3 strain, 5-FOA growth OD615, 2 d; at 50 µM; active compounds read high.

By viability is commonly meant a read-out of living cells in per cent, often relative to untreated cells. The term inhibition denotes the drop in the measured response relative to a control, in per cent. Regarding `O=C(COC(=O)c1cc2ccccc2o1)c1ccccc1`, the results for the growth inhibition in assay [1] and in assay [2] were -8.98% and 2%, respectively. In addition, in assay [3], the viability increase was -0.26%. For the same molecule, the viability in assay [4] was 96.9%; in assay [5] it was 98.1%. For the same molecule, the inhibition in assay [6] is -0.115%. The RAM network inhibition in assay [7] was 2.95%.

Take `c1ccc(-c2nnc(-c3ccccn3)nn2)nc1`: the growth inhibition in assay [1] is 34.5% (active); in assay [2] it was 88.1% (active). Moreover, the viability increase in assay [3] was 0.07%. Moreover, the results for the viability in assay [4] and in assay [5] were 68.2% and 83%, respectively. The inhibition in assay [6] is -0.025%. Moreover, the RAM network inhibition in assay [7] is -3%.

As to `Cc1ccc(/C=N/c2sc3c(c2C#N)CCC3)s1`, the growth inhibition was -1.95% in assay [1] and -5.03% in assay [2]. In addition, in assay [3], the viability increase is -0.97%. The viability was 96.1% in assay [4] and 93.8% in assay [5]. Moreover, in assay [6], the inhibition was 1.21%. Besides, the RAM network inhibition in assay [7] was 7%.

As for `Cc1cc(Nc2ccc(F)cc2C)n2nc(C)nc2n1`, the figures for the growth inhibition in assay [1] and in assay [2] were -2.58% and -5.02%, respectively. Also, the viability increase in assay [3] was -1.42%. The viability in assay [4] is 101%; in assay [5], 98.7%. The inhibition in assay [6] was 2.01%. The RAM network inhibition in assay [7] was 5.08%.

For `COC(=O)C1C(=O)c2c([nH]c(C(=O)OC3CCCCC3)c2C)CC1C` (centres undefined), the growth inhibition in assay [1] was -2.87%; in assay [2], 2.14%. Also, in assay [3], the viability increase was 2.69%. Further, the figures for the viability in assay [4] and in assay [5] were 107% and 104%, respectively. For the same molecule, in assay [6], the inhibition was 0.105%. Also, the RAM network inhibition in assay [7] is 2.04%.

On to `Cc1cc(C)c2c(CC(=O)O)coc2c1`, for which the growth inhibition is -5.72% in assay [1] and 10.2% in assay [2]. Also, in assay [3], the viability increase is 0.24%. Also, the viability in assay [4] was 93.9%; in assay [5] it was 105%. Besides, the inhibition in assay [6] was 2.03%. For the same molecule, the RAM network inhibition in assay [7] was 0.98%.

`CC1CCC(n2c(=S)[nH]c3ccccc3c2=O)CC1` (centres undefined): the growth inhibition is 13% in assay [1] and 23% in assay [2]. Also, the viability increase in assay [3] is -4.34%. Besides, the results for the viability in assay [4] and in assay [5] were 81.5% and 75.4%, respectively. For the same molecule, the inhibition in assay [6] is 0.285%. Also, in assay [7], the RAM network inhibition was 5.25%.

Turning to `CCOCCCNC(=O)CN1C(=O)CSc2ccccc21`, the figures for the growth inhibition in assay [1] and in assay [2] were -18.9% and -6.29%, respectively. The viability increase in assay [3] was -0.22%. Further, the viability in assay [4] is 101%; in assay [5], 98.9%. Further, the inhibition in assay [6] was 1.49%. Also, the RAM network inhibition in assay [7] was 2.6%.

Consider `COc1cccc(-n2nnc3c(=O)n(C/C=C/c4ccccc4)cnc32)c1`, for which the growth inhibition in assay [1] was -5.38%; in assay [2], -7.15%. In addition, in assay [3], the viability increase was 0.57%. For the same molecule, the viability in assay [4] was 92.3%; in assay [5], 86.9%. The inhibition in assay [6] was 3.2%. The RAM network inhibition in assay [7] is 2.07%.

On to `COc1cccc(-c2cc(C(=O)N3CCN(c4ncccn4)CC3)c3ccccc3n2)c1`, for which the values for the growth inhibition in assay [1] and in assay [2] were 0.09% and -2.04%, respectively. Also, in assay [3], the viability increase was -6.25%. Also, the viability in assay [4] is 62%; in assay [5], 64%. Moreover, the inhibition in assay [6] was 1.14%. In assay [7], the RAM network inhibition is -0.21%.

Consider `Cc1ccccc1C(=O)OCn1nnc2ccccc2c1=O`, for which the growth inhibition was -1.86% in assay [1] and -19.1% in assay [2]. Also, the viability increase in assay [3] was -2.87%. The results for the viability in assay [4] and in assay [5] were 88.9% and 93.2%, respectively. The inhibition in assay [6] is 1.44%. Besides, the RAM network inhibition in assay [7] is 2.2%.

For the molecule `Cn1c(Cn2c(=O)sc3ccccc32)nnc1SCC(=O)Nc1cccc(Cl)c1`, the growth inhibition in assay [1] was -3.44%; in assay [2], -16.1%. The viability increase in assay [3] was -0.83%. In addition, the viability is 99.6% in assay [4] and 98.8% in assay [5]. Besides, the inhibition in assay [6] was 2.58%. In addition, the RAM network inhibition in assay [7] is 2.23%.

For `COC(=O)c1ccc(CSc2ncn[nH]2)o1`, the growth inhibition in assay [1] was -2.62%; in assay [2], 3.27%. Besides, the viability increase in assay [3] was 0.51%. Further, the viability in assay [4] was 94.7%; in assay [5] it was 97.5%. For the same molecule, the inhibition in assay [6] was 0.395%. Further, the RAM network inhibition in assay [7] was 3.38%.

Regarding `COc1ccc(NS(=O)(=O)c2ccc(OC)c(OC)c2)cc1OC`, the growth inhibition in assay [1] was -7.13%; in assay [2] it was 4.59%. Also, in assay [3], the viability increase is 0.52%. In addition, the viability in assay [4] was 92%; in assay [5] it was 90.7%. The inhibition in assay [6] was 0.335%. Further, the RAM network inhibition in assay [7] is 0%.

Regarding `O=C(O)c1ccc(NS(=O)(=O)c2ccc3c(c2)OCCO3)cc1`, the values for the growth inhibition in assay [1] and in assay [2] were 4.96% and -3.53%, respectively. The viability increase in assay [3] was 0.04%. Also, the viability in assay [4] was 107%; in assay [5] it was 108%. The inhibition in assay [6] was 0.975%. Moreover, the RAM network inhibition in assay [7] is 1.55%.

For `CCOC(=O)c1c(N=CN(C)C)c(C#N)n2c1CCC2`, the growth inhibition is -15.1% in assay [1] and -6.7% in assay [2]. The viability increase in assay [3] was -1.41%. Besides, the viability in assay [4] was 101%; in assay [5], 93.2%. In addition, the inhibition in assay [6] is 1.11%. Also, the RAM network inhibition in assay [7] is 5.49%.

On to `COc1cccc(-n2nnc3c(=O)n(Cc4cccc(C)c4)cnc32)c1`, for which the results for the growth inhibition in assay [1] and in assay [2] were -8.22% and -5.66%, respectively. Besides, in assay [3], the viability increase was 0.31%. Moreover, the viability is 104% in assay [4] and 89.7% in assay [5]. Moreover, the inhibition in assay [6] was 0.335%. Besides, in assay [7], the RAM network inhibition was 5.49%.
